Experimental data: ChEMBL document CHEMBL3046951, “Volatile constituents from the leaves of Callicarpa japonica Thunb. and their antibacterial activities” (2004)

How the values were obtained:
[1] = tested on: Salmonella typhimurium; test: Antimicrobial activity against Salmonella enterica subsp. enterica serovar Typhimurium ATCC 14028 assessed as growth inhibition rate at 16.8 mg/l after 72 hr by spectrophotometry; type: functional; conditions: ATCC 14028, 72 h, read-out: GI
How it was run: (§1)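 Salmonella Typhimurium ATCC 14028 grown in nutrient broth at 30 °C, precultured 24 h, then subcultured 1:100 for 18 h before testing. Single volatile compounds (>95% pure) were added. OD was read every 24 h over 72 h in a Bioscreen C, with 10% Tween 80 as the comparison control.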

[2] = tested on: Vibrio parahaemolyticus; test: Antimicrobial activity against Vibrio parahaemolyticus ATCC 33844 assessed as growth inhibition rate at 16.8 mg/l after 72 hr by spectrophotometry; type: functional; conditions: ATCC 33844, 72 h, read-out: GI
[3] = tested on: Staphylococcus aureus; test: Antimicrobial activity against Staphylococcus aureus ATCC 25923 assessed as growth inhibition rate at 16.8 mg/l after 72 hr by spectrophotometry; type: functional; conditions: ATCC 25923, 72 h, read-out: GI
[4] = tested on: Bacillus cereus; test: Antimicrobial activity against Bacillus cereus ATCC 11778 assessed as growth inhibition rate at 16.8 mg/l after 72 hr by spectrophotometry; type: functional; conditions: ATCC 11778, 72 h, read-out: GI
How it was run: (§2)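 Pure volatile compounds (purity >95%; one at 90%) were tested against B. cereus ATCC 11778. The strain was grown at 30 °C in nutrient broth for 24 h, then subcultured for 18 h. Optical density was read in a Bioscreen C every 24 h for 72 h, with 10% Tween 80 as the control.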

[5] = tested on: Escherichia coli; test: Antimicrobial activity against Escherichia coli O157:H7 ATCC 43894 assessed as growth inhibition rate at 16.8 mg/l after 72 hr by spectrophotometry; type: functional; conditions: O157:H7 ATCC 43894, 72 h, read-out: GI
[6] = tested on: Listeria monocytogenes; test: Antimicrobial activity against Listeria monocytogenes ATCC 19111 assessed as growth inhibition rate at 16.8 mg/l after 72 hr by spectrophotometry; type: functional; conditions: ATCC 19111, 72 h, read-out: GI
How it was run: (§3)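 L. monocytogenes was grown at 30 °C in tryptic soy broth, subcultured for 18 h, and exposed to pure volatile compounds (>95% purity). Growth was followed by Bioscreen C optical density every 24 h for 72 h against a 10% Tween 80 control.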

[7] = tested on: Vibrio parahaemolyticus; test: Antimicrobial activity against Vibrio parahaemolyticus ATCC 33844 assessed as growth inhibition rate at 2.36 mg/l after 72 hr by spectrophotometry; type: functional; conditions: ATCC 33844, 72 h, read-out: GI
[8] = tested on: Escherichia coli; test: Antimicrobial activity against Escherichia coli O157:H7 ATCC 43894 assessed as growth inhibition rate at 2.36 mg/l after 72 hr by spectrophotometry; type: functional; conditions: O157:H7 ATCC 43894, 72 h, read-out: GI
[9] = tested on: Staphylococcus aureus; test: Antimicrobial activity against Staphylococcus aureus ATCC 25923 assessed as growth inhibition rate at 2.36 mg/l after 72 hr by spectrophotometry; type: functional; conditions: ATCC 25923, 72 h, read-out: GI
[10] = tested on: Listeria monocytogenes; test: Antimicrobial activity against Listeria monocytogenes ATCC 19111 assessed as growth inhibition rate at 2.36 mg/l after 72 hr by spectrophotometry; type: functional; conditions: ATCC 19111, 72 h, read-out: GI; how it was run: as §3
[11] = tested on: Bacillus cereus; test: Antimicrobial activity against Bacillus cereus ATCC 11778 assessed as growth inhibition rate at 2.36 mg/l after 72 hr by spectrophotometry; type: functional; conditions: ATCC 11778, 72 h, read-out: GI; how it was run: as §2
[12] = tested on: Salmonella typhimurium; test: Antimicrobial activity against Salmonella enterica subsp. enterica serovar Typhimurium ATCC 14028 assessed as growth inhibition rate at 2.36 mg/l after 72 hr by spectrophotometry; type: functional; conditions: ATCC 14028, 72 h, read-out: GI; how it was run: as §1
[13] = tested on: Listeria monocytogenes; test: Antimicrobial activity against Listeria monocytogenes ATCC 19111 assessed as growth inhibition rate at 1.84 mg/l after 72 hr by spectrophotometry; type: functional; conditions: ATCC 19111, 72 h, read-out: GI; how it was run: as §3
[14] = tested on: Staphylococcus aureus; test: Antimicrobial activity against Staphylococcus aureus ATCC 25923 assessed as growth inhibition rate at 1.84 mg/l after 72 hr by spectrophotometry; type: functional; conditions: ATCC 25923, 72 h, read-out: GI
[15] = tested on: Salmonella typhimurium; test: Antimicrobial activity against Salmonella enterica subsp. enterica serovar Typhimurium ATCC 14028 assessed as growth inhibition rate at 1.84 mg/l after 72 hr by spectrophotometry; type: functional; conditions: ATCC 14028, 72 h, read-out: GI; how it was run: as §1
[16] = tested on: Escherichia coli; test: Antimicrobial activity against Escherichia coli O157:H7 ATCC 43894 assessed as growth inhibition rate at 1.84 mg/l after 72 hr by spectrophotometry; type: functional; conditions: O157:H7 ATCC 43894, 72 h, read-out: GI
[17] = tested on: Vibrio parahaemolyticus; test: Antimicrobial activity against Vibrio parahaemolyticus ATCC 33844 assessed as growth inhibition rate at 1.84 mg/l after 72 hr by spectrophotometry; type: functional; conditions: ATCC 33844, 72 h, read-out: GI
[18] = tested on: Bacillus cereus; test: Antimicrobial activity against Bacillus cereus ATCC 11778 assessed as growth inhibition rate at 1.84 mg/l after 72 hr by spectrophotometry; type: functional; conditions: ATCC 11778, 72 h, read-out: GI; how it was run: as §2
[19] = tested on: Salmonella typhimurium; test: microbe, parasite or virus in culture; conditions: Salmonella enterica, ATCC 14028, 72 h, read-out: GI
[20] = tested on: Escherichia coli; test: microbe, parasite or virus in culture; conditions: O157:H7 ATCC 43894, 72 h, read-out: GI
[21] = tested on: Staphylococcus aureus; test: microbe, parasite or virus in culture; conditions: ATCC 25923, 72 h, read-out: GI
[22] = tested on: Listeria monocytogenes; test: microbe, parasite or virus in culture; conditions: ATCC 19111, 72 h, read-out: GI
[23] = tested on: Vibrio parahaemolyticus; test: microbe, parasite or virus in culture; conditions: ATCC 33844, 72 h, read-out: GI
[24] = tested on: Bacillus cereus; test: microbe, parasite or virus in culture; conditions: ATCC 11778, 72 h, read-out: GI
[25] = tested on: Bacillus cereus; test: Antimicrobial activity against Bacillus cereus ATCC 11778 assessed as growth inhibition rate at 1.96 mg/l after 72 hr by spectrophotometry; type: functional; conditions: ATCC 11778, 72 h, read-out: GI
How it was run: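 Pure volatile compounds (>95% purity; 2,4-heptadienal 90%) identified in the leaf extract were tested against B. cereus ATCC 11778 in nutrient broth at 30 °C. The inoculum was grown 24 h, then subcultured (0.1 mL into 9.9 mL) for 18 h. Optical density was read in a Bioscreen C every 24 h for 72 h against a 10% Tween 80 control.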

[26] = tested on: Staphylococcus aureus; test: Antimicrobial activity against Staphylococcus aureus ATCC 25923 assessed as growth inhibition rate at 1.96 mg/l after 72 hr by spectrophotometry; type: functional; conditions: ATCC 25923, 72 h, read-out: GI
How it was run: (§4)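 Authentic volatiles (>95% purity; 2,4-heptadienal 90%) tested against 18 h subcultures. Growth media: E. coli O157:H7 and S. aureus in tryptic soy broth at 37 °C; L. monocytogenes in tryptic soy broth at 30 °C; V. parahaemolyticus in tryptic soy broth + 3% NaCl at 37 °C; S. typhimurium in nutrient broth at 30 °C. Bioscreen C OD every 24 h for 72 h versus 10% Tween 80 control.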

[27] = tested on: Escherichia coli; test: Antimicrobial activity against Escherichia coli O157:H7 ATCC 43894 assessed as growth inhibition rate at 1.96 mg/l after 72 hr by spectrophotometry; type: functional; conditions: O157:H7 ATCC 43894, 72 h, read-out: GI
[28] = tested on: Listeria monocytogenes; test: Antimicrobial activity against Listeria monocytogenes ATCC 19111 assessed as growth inhibition rate at 1.96 mg/l after 72 hr by spectrophotometry; type: functional; conditions: ATCC 19111, 72 h, read-out: GI; how it was run: as §4
[29] = tested on: Vibrio parahaemolyticus; test: Antimicrobial activity against Vibrio parahaemolyticus ATCC 33844 assessed as growth inhibition rate at 1.96 mg/l after 72 hr by spectrophotometry; type: functional; conditions: ATCC 33844, 72 h, read-out: GI; how it was run: as §4

`CCCCCC=O` [HEXANAL] showed an inhibition of growth at 16.8 µg/mL [1] of 39.1%, an inhibition of growth at 16.8 µg/mL [2] of 57.8% and an inhibition of growth at 16.8 µg/mL [3] of 11.3%. The inhibition of growth at 16.8 µg/mL [4] was 19.3%, the inhibition of growth at 16.8 µg/mL [5] was 41.5% and the inhibition of growth at 16.8 µg/mL [6] was 14.4%.
`CCCCC=O` [PENTANAL] gave an inhibition of growth at 2.36 µg/mL [7] of 0%, an inhibition of growth at 2.36 µg/mL [8] of 0% and an inhibition of growth at 2.36 µg/mL [9] of 6.3%. It also gave an inhibition of growth at 2.36 µg/mL [10] of 0%, an inhibition of growth at 2.36 µg/mL [11] of 11.3% and an inhibition of growth at 2.36 µg/mL [12] of 4.2%.
In the case of `CC/C=C/C=O` [PENTENAL], the inhibition of growth at 1.84 µg/mL [13] is reported as 16.9%, the inhibition of growth at 1.84 µg/mL [14] is reported as 12.2% and the inhibition of growth at 1.84 µg/mL [15] is reported as 39.6%. For the same molecule, the inhibition of growth at 1.84 µg/mL [16] was 11%, the inhibition of growth at 1.84 µg/mL [17] was 40.7% and the inhibition of growth at 1.84 µg/mL [18] was 27.4%.
For `CCCO` [PROPANOL], the inhibition of growth at 1.76 µg/mL [19] was 2.6%, the inhibition of growth at 1.76 µg/mL [20] was 0% and the inhibition of growth at 1.76 µg/mL [21] was 6.1%. It also gave an inhibition of growth at 1.76 µg/mL [22] of 0%, an inhibition of growth at 1.76 µg/mL [23] of 0% and an inhibition of growth at 1.76 µg/mL [24] of 0%.
In the case of `Cc1ccccc1` [TOLUENE], the inhibition of growth at 1.96 µg/mL [25] is reported as 0%, the inhibition of growth at 1.96 µg/mL [26] is reported as 1.8% and the inhibition of growth at 1.96 µg/mL [27] is reported as 0%. It also gave an inhibition of growth at 1.96 µg/mL [28] of 0% and an inhibition of growth at 1.96 µg/mL [29] of 1.6%.
